Measurements from ChEMBL document CHEMBL3868592, “Analogues of Marine Guanidine Alkaloids Are in Vitro Effective against Trypanosoma cruzi and Selectively Eliminate Leishmania (L.) infantum Intracellular Amastigotes” (J Nat Prod, 2016).
pIC50: −log10 of the molar value. Calls of active or inactive are those of the source. No cut-off for these calls is given here.

Experiments:
[1] = Cytotoxicity against mouse NCTC-929 cells assessed as decrease in cell viability after 48 hrs by MTT assay; assay type: toxicity
How it was run: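 NCTC clone 929 murine cells seeded at 6×10^4/well. Compound up to 150 μM for 48 h at 37 °C, 5% CO2. Viability read by MTT. CC50 from sigmoidal dose-response; mean of at least two independent experiments.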

[2] = system: Trypanosoma cruzi; experiment: Antitrypanosomal activity against Trypanosoma cruzi Y trypomastigote forms infected in monkey LLC-MK2 cells assessed as reduction in parasite viability after 24 hrs by resazurin assay; assay type: functional, cell-based; conditions: LLC-MK2, 24 h
How it was run: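 Y-strain trypomastigotes from LLC-MK2 cultures seeded at 1×10^6/well in RPMI-1640. Compounds up to 150 μM, 24 h at 37 °C, 5% CO2. Viability by resazurin (0.011% in PBS), read at 570 nm against drug-free and cell-free wells; 0.5% DMSO control. IC50 by sigmoidal dose-response curve fitting.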

[3] = Selectivity index, ratio of CC50 for mouse NCTC-929 cells to IC50 for Trypanosoma cruzi Y trypomastigote form infected in monkey LLC-MK2 cells; assay type: functional
[4] = system: Leishmania infantum; experiment: Antileishmanial activity against Leishmania infantum MHOM/BR/1972/LD promastigote forms […] assessed as reduction in parasite viability after 48 hrs by MTT assay; assay type: functional
How it was run: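 Late-growth-phase promastigotes (passage 5) seeded at 1×10^6/well in M-199. Compounds dissolved in DMSO, tested up to 100 μM, 48 h at 24 °C. Viability by MTT, OD 570 nm, against drug-free (100%) and cell-free blank wells; 0.5% DMSO control. IC50 from sigmoidal dose-response curves; ≥2 independent assays.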

[5] = system: Leishmania infantum; experiment: Antileishmanial activity against Leishmania infantum MHOM/BR/1972/LD amastigote forms infected in BALB/c mouse peritoneal macrophages assessed as reduction in parasite viability after 120 hrs by giemsa staining based light microscopy; assay type: functional
How it was run: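 BALB/c peritoneal macrophages seeded at 1×10^5/well for 24 h, then infected with hamster spleen-derived amastigotes (1:10 macrophage:amastigote, 24 h, 37 °C, 5% CO2). Compound exposure for 120 h, highest 100 μM. Cells MeOH-fixed and Giemsa-stained; infected macrophages counted out of 400 cells. IC50 from sigmoidal dose-response; at least two independent assays.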

[6] = Selectivity index, ratio of CC50 for mouse NCTC-929 cells to IC50 for Leishmania infantum MHOM/BR/1972/LD amastigote forms infected in BALB/c mouse macrophages; assay type: functional
[7] = system: Trypanosoma cruzi; experiment: Potency index, ratio of benznidazole IC50 to compound IC50 for Trypanosoma cruzi Y trypomastigote forms infected in monkey LLC-MK2 cells; assay type: functional
[8] = system: Peritoneal macrophage; experiment: Antiinflammatory activity in BALB/c mouse peritoneal macrophages co-cultivated with splenocytes assessed as decrease in INF-gamma release at 15 uM after 48 hrs by flow cytometric analysis; assay type: functional
How it was run: (§1)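 Peritoneal macrophages from BALB/c mice seeded at 1.5×10^5 cells/well; after 24 h, infected where applicable with L. infantum spleen-derived amastigotes at 1:10 (macrophage:amastigote). After 24 h, cocultured where applicable with splenocytes at 6:1. Compound added for 48 h. Supernatant cytokines quantified with an inflammatory cytometric bead array by flow cytometry. Sham-treated infected macrophages served as reference.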

[9] = system: Leishmania infantum; experiment: Induction of mitochondrial membrane potential loss in Leishmania infantum MHOM/BR/1972/LD promastigote form at 34 uM incubated for 60 mins by rhodamine-123 dye based fluorimetric assay; assay type: functional
How it was run: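 Promastigotes (2×10^6/mL) in HBSS-glucose exposed to compound for 60 min at 25 °C. Rhodamine-123 (0.3 μg/mL) then added, cells washed and resuspended in HBSS-Glc, and fluorescence read at ex 485/em 520 nm. Sodium azide 10 mM as positive control; background, DMSO and untreated controls included. Triplicates.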

[10] = system: Peritoneal macrophage; experiment: Antiinflammatory activity in BALB/c mouse peritoneal macrophages infected with Leishmania infantum MHOM/BR/1972/LD amastigote form cocultivated with splenocytes assessed as decrease in INF-gamma release at 15 uM after 48 hrs by flow cytometric analysis; assay type: functional; how it was run: as §1
[11] = system: Leishmania infantum; experiment: Induction of plasma membrane permeability in Leishmania infantum MHOM/BR/1972/LD promastigote form assessed as increase in fluorescence intensity at 34 uM measured every 20 mins for 60 mins by SYTOX green dye based fluorimetric assay relative to control; assay type: functional
How it was run: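 Late-growth-phase promastigotes (passage 7) washed in PBS, seeded at 2×10^6/well and loaded with 1 μM SYTOX Green for 15 min at 24 °C. Compound added; fluorescence (ex 485/em 520 nm) read every 20 min over 60 min. 0.1% Triton X-100 defined maximal permeabilization. Background, DMSO, untreated and cell-free controls included. Triplicates.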

[12] = system: Splenocyte; experiment: Antiinflammatory activity in splenocytes (unknown origin) assessed as decrease in MCP1 release at 15 uM after 48 hrs by flow cytometric analysis; assay type: functional, cell-based
[13] = system: Leishmania infantum; experiment: Induction of ROS generation in Leishmania infantum MHOM/BR/1972/LD promastigote form at 34 uM incubated for […] by H2DCF-DA probe based fluorimetric assay relative to untreated control; assay type: functional
How it was run: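 Promastigotes (2×10^6/well) washed in HBSS and exposed to compound for 60 min. H2DCFDA (5 μM) then added for 15 min. Fluorescence read at ex 485/em 520 nm. Sodium azide 10 mM as positive control; background, DMSO, untreated and cell-free controls included. Triplicates.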

| Structure (SMILES) | CC50 at 48 h [1] | pIC50 [2] | Ratio CC50/IC50 [3] | pIC50 [4] | pIC50 [5] | Ratio CC50/IC50 [6] | Ratio IC50 [7] | Activity [8] | Activity [9] | Activity [10] | Activity [11] | Activity [12] | Activity [13] |
| --- | --- | --- | --- | --- | --- | --- | --- | --- | --- | --- | --- | --- | --- |
| O=C(Cn1ccnc1[N+](=O)[O-])NCc1ccccc1 [BENZNIDAZOLE] | > 150 µM | 4.80 | >9 | – | – | – | – | – | – | – | – | – | – |
| CCCCCCCCC[C@@H]1C[C@@H]2CC[C@H]3C(C(=O)O)[C@@H](C)N=C(N1)N23 (single isomer, unassigned; 16) | 60 µM | 4.16 | 0.9 | 4.33 | < 4.00 | – | – | – | – | – | – | – | – |
| CCCCCCCCCc1cc(CCCO)nc(N)n1 | 42 µM | 5.10 | 5 | 4.38 | 5.30 | 8 | – | – | – | – | – | – | – |
| C[C@@H]1CCC[C@]2(CCN3CC[C@]4(CCC[C@@H](C)O4)NC3=N2)O1 | > 150 µM | < 4.00 | – | < 4.00 | < 4.00 | – | – | – | – | – | – | – | – |
| CCCCCCCCCC(=O)OCCCC[C@H]1C[C@H]2CC[C@H]3C[C@@H](C)[NH+]=C(N1)N23.F[B-](F)(F)F | 84 µM | 5.40 | 28 | 4.23 | < 4.00 | – | 4 | – | – | – | – | – | – |
| C1CC[C@]2(C[C@H]3CC[C@H]4C[C@@]5(CCCCO5)[NH+]=C(N2)N34)OC1.F[B-](F)(F)F | > 150 µM | < 4.00 | – | < 4.00 | 5.10 | >19 | – | – | – | – | – | – | – |
| CC(=O)OCCCC[C@H]1C[C@H]2CC[C@H]3C[C@@H](C)[NH+]=C(N1)N23.F[B-](F)(F)F | > 150 µM | 4.06 | >2 | < 4.00 | < 4.00 | – | – | – | – | – | – | – | – |
| CC(C)=CCC/C(C)=C/CNC(=N)N.Cl | 116 µM | 4.46 | 3 | 5.05 | 4.72 | 6 | – | – | – | – | – | – | – |
| CCCCCCCC(=O)OCCCC[C@H]1C[C@H]2CC[C@H]3C[C@@H](C)[NH+]=C(N1)N23.F[B-](F)(F)F | 100 µM | 5.10 | 12 | 4.28 | < 4.00 | – | – | – | – | – | – | – | – |
| C[C@@H]1C[C@@H]2CC[C@@H]3C[C@H](CCCCO[Si](C(C)(C)C)(C(C)(C)C)C(C)(C)C)NC(=[NH+]1)N32.F[B-](F)(F)F | 65 µM | 5.40 | 16 | 5.15 | 4.74 | 4 | – | – | – | – | – | – | – |
| CCCCCC(=O)OCCCC[C@H]1C[C@H]2CC[C@H]3C[C@@H](C)[NH+]=C(N1)N23.F[B-](F)(F)F | > 150 µM | 4.66 | >7 | 3.96 | < 4.00 | – | – | – | – | – | – | – | – |
| F[B-](F)(F)F.c1ccc([C@@H]2C[C@@H]3CC[C@@H]4C[C@H](c5ccccc5)NC(=[NH+]2)N43)cc1 | 45 µM | 5.05 | 5 | 4.47 | 5.70 | 20 | – | Active | 70% | Active | 10% | Active | 60% |
| C[C@@H]1C[C@@H]2CC[C@@H]3C[C@H](CCCCO)NC(=N1)N32 | > 150 µM | < 4.00 | – | < 4.00 | < 4.00 | – | – | – | – | – | – | – | – |
| CCCCCCCCCCCCCCCCOP(=O)([O-])OCC[N+](C)(C)C [MILTEFOSINE] | 122 µM | – | – | – | 4.77 | 7 | – | – | – | – | – | – | – |
| C=CCOC(=O)C1=C(CCCCC[C@@H](C)O[Si](C(C)(C)C)(C(C)(C)C)C(C)(C)C)NC2=[N+]3[C@H](CC[C@@H]13)C[C@H](C)N2.CC(=O)[O-] | 2 µM | 6.05 | 2 | < 4.00 | 6.10 | 3 | 17 | – | – | – | – | – | – |
| C[C@H](O)CCCCC[C@@H]1C[C@H]2CC[C@H]3C[C@@H](C)NC(=[NH+]1)N23.F[B-](F)(F)F | > 150 µM | < 4.00 | – | < 4.00 | 4.31 | >3 | – | – | – | – | – | – | – |
| CCCCCCCCCCCC(=O)OCCCC[C@H]1C[C@H]2CC[C@H]3C[C@@H](C)[NH+]=C(N1)N23.F[B-](F)(F)F | 57 µM | 5.40 | 19 | 4.32 | < 4.00 | – | 4 | – | – | – | – | – | – |
| CCCC(=O)OCCCC[C@H]1C[C@H]2CC[C@H]3C[C@@H](C)[NH+]=C(N1)N23.F[B-](F)(F)F | > 150 µM | 4.31 | >2 | < 4.00 | < 4.00 | – | – | – | – | – | – | – | – |
| CCCCCCCCC[C@@H]1C[C@@H]2CC[C@H]3C(C(=O)O)[C@@H](C)N=C(N1)N23.O=C(O)C(F)(F)F (single isomer, unassigned; 15) | 70 µM | 4.10 | 0.9 | 4.24 | 4.62 | 3 | – | – | – | – | – | – | – |
